EWS-Fli block: EWS/Fli transcriptional activity inhibition; A673 NR0B1-luciferase reporter, viability-normalised; 350,000 compounds, 0.67% hits; inhibition, % at 12.6 µM;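 active means mean inhibition of at least 50% after viability correction, with every replicate also passing that limit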;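 further: firefly luciferase signal divided by Alamar Blue viability fluorescence both relative to DMSO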
FN deposit inh: fibronectin deposition inhibition; AID 743247; inhibition, % at 12.6 µM; AH1F fibroblasts, Alexa488-fibronectin deposition fluorescence, overnight; 350,000 compounds, 0.086% hits;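 active means mean inhibition across replicates of 30% or more, regardless of how many single replicates reach that level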;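 further: positive control wells lacked labelled fibronectin entirely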
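Material: AH1F fibroblast monolayer depositing Alexa488-labelled fibronectin into matrix / Amount: 10000 AH1F cells per well / Signal: fluorescence 485/525 nm / Medium: DMEM, 2% serum / Compound: single dose, pinned / Incubation: 1 h cell adhesion before compound, then overnight fibronectin incubation / Reagent: Alexa488-FN, 24 nM final / Read-out: inhibition of fibronectin deposition signal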
PAX8 reporter: PAX8 transcriptional activity inhibition; RMG-I TPO-luciferase reporter, SteadyGlo, 24 h; inhibition, % at 12.6 µM; 360,000 compounds, 1.2% hits;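 active means mean replicate inhibition at least 60% with every replicate also reaching 60%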;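 further: luciferase light reporting Pax8 driven TPO promoter activity; plate controls were median of neutral control wells for no effect and mitoxantrone controls for full effect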
PGC1a acetyl inh: lowers PGC1a acetylation signal in U2OS cells | 350,000 compounds, 0.17% hits | inhibition, % at 15.6 µM | AID 651687 | AlphaScreen anti-acetyl-lysine; with virally co-expressed GCN5 acetyltransferase;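 active means every replicate shows inhibition of at least 40%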;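 further: 0% = neutral control wells and 100% = positive control wells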
HIV Env fusion: inhibitors of HIV Env-mediated cell fusion; HeLa-JRFL Env/CEM21 cell fusion, luciferase; inhibition, % at 12.3 µM; 360,000 compounds, 1.1% hits; AID 651610;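 active means mean replicate inhibition score of at least 50 and every replicate individually at or above 50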;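 further: 0% = plate neutral controls and 100% = maraviroc near 300 nM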
FGF22 binding: binders of recombinant human FGF22 by thermal shift; Q9HCT0; SYPRO orange fluorescence; percent of sucrose octasulfate shift, DMSO zero; activity (Tm shift, normalised), % at 9.99 µM; 340,000 compounds, 1.5% hits; AID 651658;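 active means mean Tm shift, scaled 0 neutral to 100 positive control, at about 1.3% or above, every replicate too, limit read from the data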
Target sequence (Q9HCT0 whole entry, looked up): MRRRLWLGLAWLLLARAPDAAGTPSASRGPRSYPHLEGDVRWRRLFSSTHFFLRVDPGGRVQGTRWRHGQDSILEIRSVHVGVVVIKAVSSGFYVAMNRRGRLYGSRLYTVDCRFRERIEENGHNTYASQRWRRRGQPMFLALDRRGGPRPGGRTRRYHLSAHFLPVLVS
* = called active by the depositor; i = inactive; . = no result given; [ ] = remark or other dose. Compounds with a hit are over-represented: about 3.1% of the library has one in this group of screens.

SMILES	EWS-Fli block	FN deposit inh	PAX8 reporter	PGC1a acetyl inh	HIV Env fusion	FGF22 binding
CC(=O)N1CCc2c(sc(NC(=O)c3ccc([N+](=O)[O-])o3)c2C(N)=O)C1	42.0	19.0	86.6*	.	i	0.5
Cc1ccc(S(=O)(=O)N[C@@H]2CC[C@@H](CC(=O)N3CCN(c4ccccc4)CC3)O[C@H]2CO)cc1	-4.5	.	19.3	-4.8	16.5[16.7 µM]	0.2
N#CC(c1ccccn1)c1ncc(C(F)(F)F)cc1Cl (stereo unspecified)	-2.8	5.5	3.9	-1.1	1.6	43.4*
C/C(=N\NC(=O)c1cc(C)nc2ccccc12)c1ccccn1	40.4	6.7	25.7	.	61.2*	0.2
O=C(CCl)Nc1cc(SCC(O)CO)cc([N+](=O)[O-])c1 (stereo unspecified)	47.0	-12.3	108.3*	52.5*	-63.9	42.5
CCc1ccc(S(=O)(=O)/N=C2\C=C(Nc3ccc(O)cc3)C(=O)c3ccccc32)cc1	.	.	.	63.4*	.	.
CCOc1cc(C(=O)OC(C)C(=O)Nc2ccccc2OC)ccc1OCC(=O)N1CCOCC1 (stereo unspecified)	14.3	15.1	45.5	9.4	-2.0	0.3
Oc1ccc[n+](CCCCC[n+]2cccc(O)c2)c1	1.4	1.4	2.0	-1.1	-2.7	-0.1
Cc1ccc(NC(=O)c2cc3c(s2)CCC3)cc1S(=O)(=O)N1CCOCC1	.	3.0	.	.	58.3*	.
CCCNC(=O)N1C[C@@H](O)COC[C@H]2O[C@H](CC(=O)N[C@H]3CCN(Cc4ccccc4)C3)CC[C@@H]21	2.5	-4.4	-0.7	-4.8	-7.3[16.7 µM]	-0.4
CCCn1nc(C(=O)Nc2nc(-c3ccccn3)cs2)c2ccccc2c1=O	11.1	0.8	73.8*	12.8	5.5	-0.2
C[C@H](CO)N1C[C@H](C)[C@@H](CN(C)Cc2ccc(Cl)c(Cl)c2)Oc2ccc(N(C)C)cc2CC1=O	-1.3	-18.7	74.8*	0.4	41.6[16.7 µM]	-1.5
Cc1ccc(/C=C2\SC(=S)N(CCCC(=O)Nc3ccccc3C(=O)O)C2=O)cc1	35.4	.	12.1	.	67.9*	-0.1
CC(=O)NC(c1ccccc1)c1cc(Cl)c2cccnc2c1O (stereo unspecified)	21.1	0.0	84.6*	.	16.0	-0.1
C[C@@H]1CCCCO[C@H](CN(C)S(=O)(=O)c2ccc(Cl)cc2)[C@@H](C)CN([C@@H](C)CO)C(=O)c2cc(NC(=O)Nc3ccc(F)cc3)ccc2O1	6.3	2.3	66.0*	14.9	8.6[16.7 µM]	0.1
Cc1noc(C)c1S(=O)(=O)Nc1ccc2c(c1)C(=O)N([C@@H](C)CO)C[C@H](C)[C@@H](CN(C)CC1CC1)O2	8.0	12.6	-17.4	3.6	7.7[16.7 µM]	-0.7
C=CC[n+]1c(-c2ccc(OC)c(OC)c2)csc1NNC(=O)Nc1ccccc1	.	1.2	.	-1.9	74.1*	.
CCc1ccc(NC(=O)CSc2nc3ccsc3c(=O)n2CCC(=O)O)cc1	2.6	-0.5	45.1	-2.7	-0.8	-0.1
COc1ccc(C#Cc2ccc([C@@H]3[C@@H](CO)N4CCCCN(Cc5ccncc5)C[C@@H]34)cc2)cc1	-10.4	.	-106.1	9.1	.	-0.2
O=C(Nc1ccccc1F)N[C@@H]1CC[C@H](CCNS(=O)(=O)c2ccc(F)cc2)O[C@@H]1CO	7.0	3.9	.	-9.8	-20.5[16.7 µM]	-0.3
CC(C)N1CCC(N2CCN(C3CCCCCC3)CC2CCO)CC1 (stereo unspecified)	12.3	1.6	21.6	.	14.2	43.1*
CCOC(=O)C1(CCOc2ccccc2)CCN(Cc2ccc(-n3cccn3)cc2)CC1	20.7	1.3	5.7	.	35.9	44.0*
O=C(NCC[C@H]1CC[C@H](NC(=O)c2cnccn2)[C@H](CO)O1)c1ccc2c(c1)OCO2	9.4	-4.1	-4.3	-1.0	-16.7[16.7 µM]	-0.1
O=C(Nc1scc(-c2ccccc2)c1C(=O)O)c1ccccc1Cl	-14.5	7.5	6.1	6.5	-51.2	36.7*
COc1cc(/C=C2/CCC/C(=C\c3cc(O)c(OC)c(Cl)c3)C2=O)cc(Cl)c1O	.	26.3	80.9*	-18.3	27.4	.
SMILES	EWS-Fli block	FN deposit inh	PAX8 reporter	PGC1a acetyl inh	HIV Env fusion	FGF22 binding
C[C@@H]1CN([C@H](C)CO)C(=O)c2cccc(NS(=O)(=O)c3ccc(F)cc3)c2O[C@H]1CN(C)S(=O)(=O)c1ccc(Cl)cc1	-13.1	.	.	-3.1	18.9[16.7 µM]	-0.2
CCOc1ccc(C(=O)C(CN2CCOCC2)c2ccccc2)cc1 (stereo unspecified)	.	20.3	96.8*	32.3	-73.4	.
Cc1ccc(S(=O)(=O)N(C)C[C@@H]2Oc3ccc(NC(=O)CCN4CCOCC4)cc3CC(=O)N([C@H](C)CO)C[C@H]2C)cc1	8.5	.	-3.5	5.1	.	-0.2
C[C@H]1CN([C@@H](C)CO)C(=O)Cc2cc(NC(=O)C3CCCCC3)ccc2O[C@@H]1CN(C)S(=O)(=O)c1cccs1	-3.3	.	-1.6	5.0	14.3[16.7 µM]	0.2
C[C@H](O)C#Cc1ccc2c(c1)O[C@H](CN(C)Cc1ccc(-c3ccccc3)cc1)[C@@H](C)CN([C@@H](C)CO)S2(=O)=O	9.0	.	108.9*	10.7	.	-0.3
CC(C)Cn1c(N)c(C(=O)CSc2nc3ccccc3n2C)c(=O)n(C)c1=O	.	.	.	3.1	5.4	.
COCCn1c(C(=O)N(C)C)cc2c1C[C@H]1CN(C(=O)c3ccccc3)[C@@](Cc3ccc(F)cc3)(C(=O)OC)[C@@H]21	-2.7	-2.9	-0.1	.	-3.5	-0.1
C[C@@H]1CN([C@H](C)CO)C(=O)c2cc(NS(=O)(=O)c3ccc(Cl)cc3)ccc2O[C@@H](C)CCCCO[C@@H]1CN(C)S(=O)(=O)c1cccs1	-0.4	-12.1	13.5	-3.7	-8.4[16.7 µM]	-0.8
O=C(Nc1ccccc1)C1CCCN(C(=O)c2ccc(Cl)cc2)C1 (stereo unspecified)	3.1	-0.4	6.5	.	-13.5	43.0*
CCN(CC)C(=O)c1ncn2c1C(=O)N[C@@H](C)C2	-2.9	-27.6	-8.9	.	45.2	-0.2
COc1ccc(-c2cc(C(=O)N(C)Cc3cccc(OC)c3OC)c3ccccc3n2)cc1OC	20.5	16.4	21.1	-2.4	19.8	-0.2
CCN1C(=O)[C@H]2[C@H]3CN=C(SCc4ccc(Cl)cc4)N3[C@@](CC)(C(=O)OC)[C@H]2C1=O	1.6	-2.8	-12.1	-7.2	69.5*	-0.1
COC(=O)[C@]1(Cc2ccccc2)N[C@H](CN(C)C(=O)c2ccc(C(C)(C)C)cc2)[C@@H]2C(=O)N(Cc3ccccc3)C(=O)[C@@H]21	20.2	-5.0	-11.1	-7.0	-77.3	0.1
CC(C)N(CC(=O)Nc1ccc(Cl)cc1C(F)(F)F)C(=O)CCl	34.1	-3.3	91.8*	.	35.0	0.0
O=C(Nc1ccccc1)Nc1ccc2snnc2c1	.	.	.	-4.8	.	.
